The text below walks through data of ChEMBL document CHEMBL3112437, “Virtual screening reveals allosteric inhibitors of the Toxoplasma gondii thymidylate synthase-dihydrofolate reductase” (Bioorg Med Chem Lett, 2014).

Experiment [1] deals with T1, Dihydrofolate reductase (Homo sapiens) (UniProt P00374).
T1 sequence (whole entry): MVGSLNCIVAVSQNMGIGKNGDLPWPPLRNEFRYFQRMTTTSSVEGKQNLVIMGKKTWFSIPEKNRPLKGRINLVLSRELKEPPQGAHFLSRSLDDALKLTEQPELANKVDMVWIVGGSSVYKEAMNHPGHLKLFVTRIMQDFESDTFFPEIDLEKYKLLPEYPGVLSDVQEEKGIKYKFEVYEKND
Kind of experiment: Inhibition of DHFR (unknown origin).

For experiment [2], the target named is T2, Bifunctional dihydrofolate reductase-thymidylate synthase (Toxoplasma gondii) (UniProt Q07422).
T2 sequence (whole entry): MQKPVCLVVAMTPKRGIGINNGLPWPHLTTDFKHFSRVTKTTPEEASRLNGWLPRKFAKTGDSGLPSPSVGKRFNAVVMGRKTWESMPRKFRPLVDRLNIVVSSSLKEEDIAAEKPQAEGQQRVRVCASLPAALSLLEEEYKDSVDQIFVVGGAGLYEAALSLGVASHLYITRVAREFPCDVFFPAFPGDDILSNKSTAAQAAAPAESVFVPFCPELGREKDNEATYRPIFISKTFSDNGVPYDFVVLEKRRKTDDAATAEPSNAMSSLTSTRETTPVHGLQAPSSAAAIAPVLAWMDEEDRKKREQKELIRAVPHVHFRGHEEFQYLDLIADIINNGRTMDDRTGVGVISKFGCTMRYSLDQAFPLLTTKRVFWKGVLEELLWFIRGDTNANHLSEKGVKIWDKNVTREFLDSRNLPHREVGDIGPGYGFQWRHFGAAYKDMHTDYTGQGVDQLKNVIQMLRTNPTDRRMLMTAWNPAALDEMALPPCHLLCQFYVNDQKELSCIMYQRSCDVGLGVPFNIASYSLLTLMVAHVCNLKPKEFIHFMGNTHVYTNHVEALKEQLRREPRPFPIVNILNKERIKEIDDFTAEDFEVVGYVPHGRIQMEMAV
Put plainly: Noncompetitive inhibition of Toxoplasma gondii TS-DHFR using methylenetetrahydrofolate as substrate at 25 uM by Michaelis-Menten plot analysis.

For experiment [3], the target named is T2, Bifunctional dihydrofolate reductase-thymidylate synthase (Toxoplasma gondii). Kind of experiment: Mixed type inhibition of Toxoplasma gondii TS-DHFR using dUMP as substrate at 25 uM by Michaelis-Menten plot analysis.
The target in experiment [4] is T3, Bifunctional dihydrofolate reductase-thymidylate synthase (Toxoplasma gondii, UniProt Q07422).
T3 sequence (Q07422 whole entry): T2 sequence (whole entry)
Put plainly: (§1) Inhibition of Toxoplasma gondii TS-DHFR by Michaelis-Menten plot analysis in presence of bovine serum albumin. In a few lines: (§2)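 Promiscuity (aggregation) check: TgTS-DHFR was preincubated with 0.1 mg/mL BSA before inhibitor was added. TS inhibitory potency was then determined.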

The target of experiment [5] is T3, Bifunctional dihydrofolate reductase-thymidylate synthase. Kind of experiment: Inhibition of Toxoplasma gondii TS-DHFR using methylenetetrahydrofolate/dUMP as sustrate. Summed up: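 T. gondii TS-DHFR was preincubated with dUMP before compound was added. TS activity was measured across varying compound concentrations. Data were fit to a Michaelis-Menten curve for IC50. Duplicate points; SD between repeats.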

For experiment [6] the target is unchanged. Kind of experiment: Inhibition of Toxoplasma gondii TS-DHFR using methylenetetrahydrofolate/dUMP as sustrate preincubated for 10 mins followed by substrate addition. Summed up: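 T. gondii TS activity at varying compound concentrations. Compound was mixed with apo TS-DHFR, with no dUMP preincubation. Data were fit to a Michaelis-Menten curve to give IC50. Points in duplicate; SD between repeats.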

The target in experiment [7] is T2, Bifunctional dihydrofolate reductase-thymidylate synthase (Toxoplasma gondii). Described as §1. In a few lines:
as §2

Molecules are shown by their SMILES. Active and inactive are the calls of the source. The rule behind the calls is not given here.

`COC(=O)Nc1nc2cc(-c3nnc(O)c4ccccc34)ccc2[nH]1`: the inhibition result in experiment [1] is “inactive”. In addition, the inhibition result in experiment [2] and in experiment [3] was “Active” each time. Besides, the values for the IC50 in experiment [4], in experiment [5] and in experiment [6] were 139 µM, 142 µM and 51 µM, respectively.

For `O=C(Nc1ccccc1)OCc1ccc(-c2cc(C(F)(F)F)cc(C(F)(F)F)c2)o1`, the inhibition entry in experiment [7] is “inactive”. Also, the IC50 in experiment [5] turned out to be 190 µM; in experiment [6] it was 54 µM.
